Data as given in article PMC7318623 (Chemmedchem, 2020).

Experiments:
K562‐resistant cells = assay: Induction of cell death by PI FACS analyses, without or with imatinib; format: cell-based; details: for cell death rate, compound in combination with imatinib: 10 μM compound + 1 μM imatinib
COS‐7 cells = assay: Modified MTT assay; format: cell-based, monkey; details: non-malignant COS-7 cells
Method in brief: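 COS-7 cells seeded 2×10³ per well in triplicate, then 24 h in humidified 5% CO2/95% air at 37 °C before dosing. Test compound added at 20 μM alongside a DMSO vehicle control (DMSO ≤0.1% final) and incubated 72 h. Metabolic activity read by the EZ4U modified MTT (formazan) assay and expressed relative to vehicle control set at 100%. Mean + SD, ≥3 independent experiments, three replicates each.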

PPARγ = biological target: T1, PPARγ (Homo sapiens, UniProt P37231); assay: PPARγ luciferase transactivation assay; format: cell-based
T1 sequence (P37231 238-503 limits assumed): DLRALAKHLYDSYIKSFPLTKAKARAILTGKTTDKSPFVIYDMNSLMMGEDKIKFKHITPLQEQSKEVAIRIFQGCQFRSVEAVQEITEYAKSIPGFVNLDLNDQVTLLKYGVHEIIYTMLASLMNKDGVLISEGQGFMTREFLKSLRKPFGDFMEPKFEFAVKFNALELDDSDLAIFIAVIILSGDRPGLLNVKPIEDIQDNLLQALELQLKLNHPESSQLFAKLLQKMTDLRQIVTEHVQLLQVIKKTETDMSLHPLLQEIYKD

| EC50 (PPARγ) [µM] | Compound | cell death rate, compound in combination with imatinib (K562‐resistant cells; 72 h) [%] | also measured |
| --- | --- | --- | --- |
| 10.4 ± 3.9 | O=C(O)c1ccccc1-c1ccc(Cn2c3ccccc3c3ccccc32)cc1 [3 a, 4′‐((9H‐Carbazol‐9‐yl)methyl)‐[1,1′‐biphenyl]‐2‐carboxylic acid] |  |  |
| 6.86 ± 1.58 | CCc1c(C)n(Cc2ccc(-c3ccccc3C(=O)O)cc2)c2ccccc12 [3 c, 4′‐((3‐Ethyl‐2‐methyl‐1H‐indol‐1‐yl)methyl)‐[1,1′‐biphenyl]‐2‐carboxylic acid] |  |  |
| 5.68 ± 1.07 | O=C(O)c1ccccc1-c1ccc(Cn2c3ccccc3c3cc(Br)ccc32)cc1 [6 a, 4′‐((3‐Bromo‐9H‐carbazol‐9‐yl)methyl)‐[1,1′‐biphenyl]‐2‐carboxylic acid] |  |  |
| 9.52 ± 0.74 | CCc1c(C)n(Cc2ccc(-c3ccccc3C(=O)O)cc2)c2ccc(Br)cc12 [6 c, 4′‐((5‐Bromo‐3‐ethyl‐2‐methyl‐1H‐indol‐1‐yl)methyl)‐[1,1′‐biphenyl]‐2‐carboxylic acid] |  |  |

More lines, now with the values behind:

| Compound | EC50 (PPARγ) [µM] | cell death rate, compound in combination with imatinib (K562‐resistant cells; 72 h) [%] | also measured |
| --- | --- | --- | --- |
| CCCc1nc2ccccc2n1Cc1ccc(-c2ccccc2C(=O)OC)cc1 [2 b, Methyl 4′‐((2‐propyl‐1H‐benzo[d]imidazol‐1‐yl)methyl)‐[1,1′‐biphenyl]‐2‐carboxylate] |  | 80 | cell death rate, compound alone (K562‐resistant cells; 10 μM compound, 72 h, without imatinib): 21%; cytotoxicity per se (in words) (COS‐7 cells): did not exert cytotoxicity per se; PPARγ activation at 20 μM (PPARγ; compound at 20 μM, relative to pioglitazone 10 μM = 100 %): about 36% |
| CCCc1nc2ccccc2n1Cc1ccc(-c2ccccc2C(=O)O)cc1 [3 b, 4′‐((2‐Propyl‐1H‐benzo[d]imidazol‐1‐yl)methyl)‐[1,1′‐biphenyl]‐2‐carboxylic acid] | 6.98 ± 1.06 | 31 |  |
| CCCc1nc2cc(Br)ccc2n1Cc1ccc(-c2ccccc2C(=O)OC)cc1 [5 b, Methyl 4′‐((5‐bromo‐2‐propyl‐1H‐benzo[d]imidazol‐1‐yl)methyl)‐[1,1′‐biphenyl]‐2‐carboxylate] |  | 31 |  |
| CCCc1nc2ccc(Br)cc2n1Cc1ccc(-c2ccccc2C(=O)OC)cc1 [6‐Br‐CO2CH3, methyl 4′‐((6‐bromo‐2‐propyl‐1H‐benzo[d]imidazol‐1‐yl)methyl)‐[1,1′‐biphenyl]‐2‐carboxylate] |  | 63 |  |
| Cc1ccc(NC(=O)c2ccc(CN3CCN(C)CC3)cc2)cc1Nc1nccc(-c2cccnc2)n1 [imatinib, reference compound] |  |  | cell death, imatinib alone (K562‐resistant cells; 1 μM imatinib, K562-resistant (KD225) cells): 10–20% |
| CCCc1nc2c(C)cc(-c3nc4ccccc4n3C)cc2n1Cc1ccc(-c2ccccc2C(=O)O)cc1 [telmisartan, reference compound] | 4.78 ± 0.79 |  |  |
